# Screens deposited in PubChem BioAssay by The Scripps Research Institute Molecular Screening Center.
# A selection: hits, their analogues and other compounds. The true share with any hit is near 1.7%.
# CHO-K1 Ca ag = counter-screen for M1 agonists: effect in parental CHO-K1 cells; Fluo-8 calcium fluorescence; scaled to maximal ATP response, vehicle zero; activation, % at 3 µM; 360,000 compounds, 0.48% hits; in the data active = activation above about 15%;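 also: untransfected CHO-K1 host cells lacking M1 receptor as counterscreen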
# M1 PAM parental = nonselective calcium activators in parental CHO-K1 cells, primary screen, counter-screen for M1 PAM project, cell-based, Fluo-8 calcium fluorescence, full deck, 1536-well | ATP EC20; 0% at ATP EC20, 100% at ATP max | activation, % at 3 µM | 360,000 compounds, 0.02% hits | AID 602247, 2012;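 active = activation above the run cutoff, the mean activation of all test compounds plus 3 SD, cut at about 40% in these data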;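 also: peak over basal fluorescence ratio in a 140 s read after ATP addition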
# CHO-K1 Ca antag = nonselective inhibitor or artifact in parental CHO-K1 cells; ATP-induced calcium, Fluo-8 fluorescence; inhibition, % at 3 µM; 360,000 compounds, 0.6% hits; AID 602250;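 active = inhibition above a per-plate cutoff, the plate's mean sample inhibition plus 3 SD, cut at about 24% in these data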;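 also: 0% = DMSO plus EC80 ATP and 100% = DMSO alone without ATP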
# CHRM5 antagonist = human M5 muscarinic receptor antagonists, primary screen, CHO cells, Fluo-8 calcium fluorescence | Muscarinic acetylcholine receptor M5 (Homo sapiens), P08912 | CHO-hM5 cells, ACh EC80 | inhibition, % at 3 µM | 360,000 compounds, 0.59% hits;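 active = inhibition above a per-plate cutoff, the mean of that plate's test compounds plus 3 SD, cut at about 27% in these data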;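 also: 0% = acetylcholine EC80 with DMSO and 100% = DMSO without agonist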
# Target sequence (P08912 whole entry, looked up): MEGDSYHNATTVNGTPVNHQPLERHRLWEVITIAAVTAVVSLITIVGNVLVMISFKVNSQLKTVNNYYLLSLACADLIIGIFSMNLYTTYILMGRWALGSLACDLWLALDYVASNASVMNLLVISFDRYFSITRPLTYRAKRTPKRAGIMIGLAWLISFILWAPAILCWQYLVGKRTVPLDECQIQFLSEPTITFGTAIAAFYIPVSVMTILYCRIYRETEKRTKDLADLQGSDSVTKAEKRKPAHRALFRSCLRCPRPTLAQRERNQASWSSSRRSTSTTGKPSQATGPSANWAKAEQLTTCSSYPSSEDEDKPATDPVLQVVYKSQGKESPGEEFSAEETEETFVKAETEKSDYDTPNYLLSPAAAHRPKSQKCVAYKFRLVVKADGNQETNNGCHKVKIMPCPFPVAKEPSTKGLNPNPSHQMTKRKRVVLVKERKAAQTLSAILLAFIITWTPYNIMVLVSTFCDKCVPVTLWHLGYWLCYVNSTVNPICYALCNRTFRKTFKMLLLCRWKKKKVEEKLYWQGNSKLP
# M5 ag = human M5 muscarinic receptor agonists, primary screen, CHO-K1 cells, Fluo-8 calcium fluorescence. Muscarinic acetylcholine receptor M5 (Homo sapiens), P08912. CHO-K1 hM5 cells; 0% DMSO wells, 100% maximal acetylcholine response. activation, % at 3 µM. 360,000 compounds, 0.19% hits;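 active = activation above the run's mean over test compounds plus 3 SD, cut at about 23% in these data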;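 also: signal is peak over basal fluorescence ratio across the kinetic read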
# M5 PAM = human M5 muscarinic receptor positive allosteric modulators, primary screen, CHO-K1 cells, Fluo-8 calcium fluorescence; Muscarinic acetylcholine receptor M5 (Homo sapiens), P08912; CHO-K1 hM5, ACh EC20 PAM; 0% = ACh EC20, 100% = ACh EC100; activation, % at 3 µM; 360,000 compounds, 0.3% hits; AID 624038, 2012;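 active = activation above the run cutoff, the mean activation of all test compounds plus 3 SD, cut at about 18% in these data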
#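 System – CHO-K1 hM5 cells · Compound – 3 µM, single dose · Incubation – compound preincubation 140 s before EC20 acetylcholine addition · Technique – Fluo-8 calcium fluorescence · Measure – Max/basal fluorescence ratio as % of EC20–EC100 ACh window · Benchmarks – low control EC20 acetylcholine (0%), high control EC100 acetylcholine (100%) · Replication – singlicate, one well per test compound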
# An asterisk follows results filed as active; ! = not active in a repeat.
SMILES,CHO-K1 Ca ag,M1 PAM parental,CHO-K1 Ca antag,CHRM5 antagonist,M5 ag,M5 PAM
CCN(CC)CCOC(=O)c1ccc(NC(=O)c2ccc(Cl)c(S(=O)(=O)N3CCCCCC3)c2)cc1,1.6,-5.9,3.6,36.6*,-16.8,-33.4
Oc1csc(Cc2nc(-c3ccc(-c4ccccc4)cc3)cs2)n1,-0.1,0.5,0.6,2.4,-3.9,-3.8
Nc1nonc1-n1nnc(C(=O)N/N=C/c2ccco2)c1-c1ccccc1,1.9,13.4,-15.7,-8.2,13.8,3.9
COc1cccc(C2CC(c3ccccc3)=NN2S(=O)(=O)c2ccc(C)cc2)c1OC (stereo unspecified),0.5,-6.3,-1.4,3.4,5.1,26.7*
O=C(NCc1ccccc1)c1cc(C2CCCN(C(=O)c3cccs3)C2)on1 (stereo unspecified),1.0,13.8,-4.8,2.8,1.5,0.2
COc1ccc(NC(=O)N/C=C/c2ccccc2)cc1,15.8*,18.2,8.0,-5.6,2.1,-0.7
Cc1cccc(N2C(=O)N3[C@H](c4ccc(F)cc4)[C@@H]4C(=O)N(C5CCCCC5)C(=O)[C@@H]4[C@]3(Cc3ccc(Cl)cc3)C2=O)c1,0.7,18.8,-13.4,3.5,0.3,13.1
O=C(Nc1cccnc1)c1cc(F)c(F)cc1Cl,0.6,5.8,-8.0,0.8,2.8,7.0
COc1ccccc1Cc1c(C2CCCCC2)nc2c3ccccc3ccn12,-0.1,5.6,-6.8,1.0,-2.6,18.3*
CCOC(=O)c1c(C)n(C)c2ccc(OCC(O)CN3CCN(C)CC3)cc12 (stereo unspecified),-0.5,-9.8,20.6,-2.8,-2.4,-1.8
CCc1ccccc1NC(=O)C1CCCN(c2ncccn2)C1 (stereo unspecified),1.6,3.4,-3.0,-4.1,-0.1,8.6
O=[N+]([O-])c1cc(C(F)(F)F)ccc1SCC(O)CO (stereo unspecified),0.7,-3.0,-3.2,16.6,8.8,26.2*
COc1cc(OC)cc(C(=O)Nc2ccccc2C(=O)NCc2cccnc2)c1,2.2,-9.3,4.0,28.2*,-2.5,-7.6
O=C(/C=C/c1ccc(Cl)c([N+](=O)[O-])c1)Nc1cccc(NC(=O)c2ccco2)c1,6.8,-13.8,28.0*,21.3,0.5,-15.9
C/C(=N\NC(=O)c1cnccn1)c1ccc([N+](=O)[O-])cc1,0.1,-2.5,2.1,11.8,-0.8,0.9
Cc1ccccc1Nc1nc(N)nc(CSc2nc3ccccc3c(=O)n2C)n1,18.4*,-1.9,29.1*,8.2,7.6,-5.8
O=[N+]([O-])c1cc2c(c([N+](=O)[O-])c1)Nc1ccccc1O2,16.8*,0.1,11.7,7.1,6.5,-4.7
O=C(Cn1c(=O)c2cccn2c2cccnc21)N1CCN(c2ccccc2F)CC1,4.2,21.7,-8.8,26.4,1.1,24.9*
COc1ccc(OCCCC(=O)OCC(=O)Nc2sccc2C(N)=O)cc1,13.9,-22.9,11.7,20.9,4.0,-31.7
Cc1cccc(-c2nc3ccccc3c(=O)n2NC(=O)c2cccnc2Cl)c1,1.7,27.9,-16.1,-2.8,0.9,2.5
O=C(COc1ccc(Cl)cc1)Nc1ccc2oc(-c3ccncc3)nc2c1,0.1,9.2,-0.8,-0.3,-6.1,-3.0
COc1cccc(OC)c1C(=O)Nc1ccc2c(c1)Cc1ccccc1-2,0.3,10.2,-8.0,-2.5,-3.8,8.5
CN1CCN(Cc2cccc(Oc3ccc(Cl)cc3)c2)CC1,3.0,15.4,-11.8,35.3*,-5.7,-15.8
Cc1cccc2cc3c(N)c(C(=O)N4CCc5ccccc54)sc3nc12,32.9*,-1.3,44.5*,22.4,17.1,-6.4
O=C(NC(=S)Nc1cccc2cc(O)ccc12)c1ccco1,30.9*,-5.2,9.7,1.3,-2.2,-3.4
SMILES,CHO-K1 Ca ag,M1 PAM parental,CHO-K1 Ca antag,CHRM5 antagonist,M5 ag,M5 PAM
CC1=C(C(=O)N2CCOCC2)CC(CC(=O)NCCCCc2ccccc2)C(=O)N1Cc1ccc(F)cc1 (stereo unspecified),0.3,14.0,-13.6,-7.7,-1.3,7.7
O=S(=O)(c1ccc(Cl)nc1)N1CCC(Cc2ccccc2)CC1,0.6,7.4,-15.4,-4.3,0.2,5.9
NC(=O)c1ccc(NC(=O)COc2ccc([N+](=O)[O-])cc2Cl)cc1,0.9,4.6,-2.9,-6.6,-2.0,-7.8
COC(=O)[C@H](Cc1ccccc1)NC(=O)NCCc1ccc(S(N)(=O)=O)cc1,0.6,16.2,-8.1,1.5,0.5,0.3
Cn1c(=O)c2c(ncn2CC(=O)Nc2ccc(N3CCOCC3)cc2)n(C)c1=O,-0.2,-27.6,25.0*,5.5,-5.2,0.1
CCCC(=O)N1CCCC(c2cc(C(=O)Nc3ccccc3)no2)C1 (stereo unspecified),-0.2,-15.2,23.8*,-1.6,-0.1,0.1
COCOc1ccc(/C=C/C(=O)c2c(O)cc(OCOC)cc2OCOC)cc1,0.8,19.2,-8.2,6.0,0.1,-4.3
CC(C)n1c(O)c(N=Nc2ccc(Cl)nn2)c2ccccc21,0.0,10.0,9.1,1.2,-0.8,-3.4
O=C(Cn1cccc(C(F)(F)F)c1=O)c1ccc(Cl)cc1,0.5,11.5,-0.1,2.3,1.1,-0.6
CCOC(=O)c1c(-c2ccccc2Cl)cn2ccccc12,1.1,10.1,100.0*,0.3,-6.1,-5.0
O=C(NCC(c1ccco1)N1CCCCC1)C(c1ccccc1)c1ccccc1 (stereo unspecified),0.1,4.7,-10.5,20.8,-15.1,-27.7
Cc1cc(Cl)c(S(=O)(=O)N2CCCCCC2)cc1OCC(=O)NC1CCCCC1,2.9,8.8,-8.0,-1.4,4.2,-2.6
Cc1nc2c3ccccc3n(Cc3ccccc3F)c2s1,1.6,19.7,-18.3,10.5,-0.8,-7.8
COc1cccc(/C=N/Nc2snc(SC)c2C#N)c1O,16.9*,4.3,16.2,16.7,21.1,-13.8
CCN(Cc1ccccc1)C(=O)c1ccc(N(C)S(=O)(=O)c2ccc(C)cc2)cc1,2.1,18.5,-3.6,8.0,-0.8,-9.6
